From ChEMBL document CHEMBL4004819, “Discovery of a Phosphoinositide 3-Kinase (PI3K) β/δ Inhibitor for the Treatment of Phosphatase and Tensin Homolog (PTEN) Deficient Tumors: Building PI3Kβ Potency in a PI3Kδ-Selective Template by Targeting Nonconserved Asp856” (J Med Chem, 2017)
pEC50, pIC50: −log10 of the molar value.

How the values were obtained:
[1] = target: Phosphatidylinositol 4,5-bisphosphate 3-kinase catalytic subunit gamma isoform (Homo sapiens, UniProt P48736); experiment: Inhibition of human full length PI3Kgamma using PIP2/ATP as substrate after 30 mins by TR-FRET assay
[2] = target: PI3-kinase p110-alpha/p85-alpha (Homo sapiens, UniProt P42336); experiment: Inhibition of human full length PI3K p110alpha/p85 alpha using PIP2/ATP as substrate after 30 mins by TR-FRET assay
[3] = target: PI3-kinase p110-delta/p85-alpha (Homo sapiens, UniProt O00329); experiment: Inhibition of human full length PI3K p110delta/p85 alpha using PIP2/ATP as substrate after 30 mins by TR-FRET assay
[4] = Drug metabolism in human hepatocytes assessed as formation of oxidative metabolite of pyrimidine moiety; format: ADME, cell-based, Hepatocyte
[5] = Volume of distribution at steady state in Sprague-Dawley rat plasma at 1 mg/kg, iv administered via infusion over 30 mins measured over 24 hrs by LC/MS/MS analysis; format: ADME, organism-based; settings: read-out: Vdss
Outline: (§1)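 Single intravenous dose of 1 mg/kg. Half-life, mean residence time and steady-state volume of distribution were taken from the iv arm. Values are mean ± SD, n=3 animals per route.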

[6] = Permeability from basolateral to apical side in human Caco2 cells; format: ADME, cell-based; settings: Caco-2, read-out: permeability
[7] = Clearance in Sprague-Dawley rat at 1 mg/kg, iv administered via infusion over 30 mins measured over 24 hrs by LC/MS/MS analysis; format: ADME, organism-based; settings: in vivo
[8] = Permeability from apical to basolateral side in human Caco2 cells; format: ADME, cell-based; settings: Caco-2, read-out: permeability
[9] = Oral bioavailability in Sprague-Dawley rat plasma at 5 mg/kg administered via gavage by LC/MS/MS analysis; format: ADME, organism-based
Outline: (§2)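 Oral dose of 5 mg/kg, formulated in 5% ethanol, 50% PEG 300 and 45% water. Bioavailability was referenced to the separate 1 mg/kg intravenous arm. Values are mean ± SD, n=3 animals per route.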

LNCaP [10] = experiment: Growth inhibition of PTEN-deficient human LNCAP cells after 72 hrs by Celltiter-Glo reagent based assay; format: functional
[11] = Mean residence time in Beagle dog plasma at 1 mg/kg, iv administered via infusion over 30 mins measured over 24 hrs by LC/MS/MS analysis; format: ADME, organism-based, Canis lupus familiaris; outline: as §1
[12] = Mean residence time in rhesus monkey plasma at 1 mg/kg, iv administered via infusion over 30 mins measured over 24 hrs by LC/MS/MS analysis; format: ADME, organism-based, Macaca mulatta; outline: as §1
[13] = Apparent terminal half life in rhesus monkey plasma at 1 mg/kg, iv administered via infusion over 30 mins measured over 24 hrs by LC/MS/MS analysis; format: ADME, organism-based, Macaca mulatta; settings: read-out: betat1/2(app) (converted); outline: as §1
[14] = target: Voltage-gated inwardly rectifying potassium channel KCNH2 (Homo sapiens, UniProt Q12809); experiment: Inhibition of human ERG
Outline: (§3)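 Measured in binding assays against major human CYP450 enzymes and hERG.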

[15] = Mean residence time in Sprague-Dawley rat plasma at 1 mg/kg, iv administered via infusion over 30 mins measured over 24 hrs by LC/MS/MS analysis; format: ADME, organism-based; outline: as §1
[16] = Clearance in rhesus monkey plasma at 1 mg/kg, iv administered via infusion over 30 mins measured over 24 hrs by LC/MS/MS analysis; format: ADME, organism-based, Macaca mulatta; outline: as §1
ZR-75-1 = experiment: Growth inhibition of PTEN-deficient human ZR-75-1 cells after 72 hrs by Celltiter-Glo reagent based assay; format: functional; settings: ZR-75-1, 72 h
[17] = Unbound fraction in cynomolgus monkey plasma; format: ADME, cell-free, Macaca fascicularis
[18] = Inhibition of human CYP450; format: ADME; outline: as §3
[19] = Mean residence time in cynomolgus monkey plasma at 1 mg/kg, iv administered via infusion over 30 mins measured over 24 hrs by LC/MS/MS analysis; format: ADME, organism-based, Macaca fascicularis; outline: as §1
[20] = Clearance in cynomolgus monkey plasma at 1 mg/kg, iv administered via infusion over 30 mins measured over 24 hrs by LC/MS/MS analysis; format: ADME, organism-based, Macaca fascicularis; outline: as §1
[21] = Volume of distribution at steady state in cynomolgus monkey at 1 mg/kg, iv administered via infusion over 30 mins measured over 24 hrs by LC/MS/MS analysis; format: ADME, organism-based, Macaca fascicularis; settings: in vivo, read-out: Vdss; outline: as §1
A498 = experiment: Growth inhibition of human A498 cells harboring PI3Kbeta mutant after 72 hrs by Celltiter-Glo reagent based assay; format: functional; settings: A498, 72 h
[22] = Volume of distribution at steady state in rhesus monkey at 1 mg/kg, iv administered via infusion over 30 mins measured over 24 hrs by LC/MS/MS analysis; format: ADME, organism-based, Macaca mulatta; settings: in vivo, read-out: Vdss; outline: as §1
[23] = Oral bioavailability in cynomolgus monkey plasma at 5 mg/kg administered via gavage by LC/MS/MS analysis; format: ADME, organism-based, Macaca fascicularis; outline: as §2
[24] = Apparent terminal half life in Beagle dog plasma at 1 mg/kg, iv administered via infusion over 30 mins measured over 24 hrs by LC/MS/MS analysis; format: ADME, organism-based, Canis lupus familiaris; settings: read-out: betat1/2(app) (converted); outline: as §1
[25] = Unbound fraction in rhesus monkey plasma; format: ADME, cell-free, Macaca mulatta
[26] = Clearance in Sprague-Dawley rat plasma at 1 mg/kg, iv administered via infusion over 30 mins measured over 24 hrs by LC/MS/MS analysis; format: ADME, organism-based; outline: as §1
LNCaP [27] = experiment: Antitumor activity against human PTEN-deficient androgen responsive LNCAP cells xenografted in CB17 SCID mouse assessed as tumor growth inhibition at 3 mg/kg administered by oral gavage twice daily for 14 days; format: functional; settings: 336 h, read-out: TGI
Outline: (§4)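 Mice bearing LNCaP tumours were dosed at 15, 7.5 and 3 mg/kg twice a day. Tumour volume (mm3) was measured twice a week throughout. Growth inhibition was calculated after the final dose for each dose group.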

Mus musculus [28] = experiment: In vivo inhibition of PI3Kbeta in CB17 SCID mouse xenografted with human PTEN-deficient androgen responsive LNCAP cells assessed as inhibition of AKT1 phosphorylation at Serine 473 at […] administered by oral gavage and measured after 8 hrs; format: functional
[29] = Inhibition of PI3Kbeta mutant in PTEN-deficient human A498 cells assessed decrease in AKT1 phosphorylation at Ser473 after 2 hrs; settings: A498, 2 h
[30] = Volume of distribution at steady state in Beagle dog plasma at 1 mg/kg, iv administered via infusion over 30 mins measured over 24 hrs by LC/MS/MS analysis; format: ADME, organism-based, Canis lupus familiaris; settings: read-out: Vdss; outline: as §1
LNCaP [31] = experiment: Antitumor activity against human PTEN-deficient androgen responsive LNCAP cells xenografted in CB17 SCID mouse assessed as tumor growth inhibition at […] administered by oral gavage twice daily for 14 days; format: functional; settings: 336 h, read-out: TGI
[32] = Apparent terminal half life in Sprague-Dawley rat plasma at 1 mg/kg, iv administered via infusion over 30 mins measured over 24 hrs by LC/MS/MS analysis; format: ADME, organism-based; settings: read-out: betat1/2(app) (converted); outline: as §1
Mus musculus [33] = experiment: In vivo inhibition of PI3Kbeta in CB17 SCID mouse xenografted with human PTEN-deficient androgen responsive LNCAP cells assessed as inhibition of AKT1 phosphorylation at Serine 473 at 15 mg/kg administered by oral gavage and measured after 2 hrs; format: functional
[34] = Unbound fraction in Sprague-Dawley rat plasma; format: ADME, cell-free
[35] = Unbound fraction in Beagle dog plasma; format: ADME, cell-free, Canis lupus familiaris
MDA-MB-415 = experiment: Growth inhibition of PTEN-deficient human MDA-MB-415 cells after 72 hrs by Celltiter-Glo reagent based assay; format: functional; settings: MDA-MB-415, 72 h
[36] = Clearance in Beagle dog plasma at 1 mg/kg, iv administered via infusion over 30 mins measured over 24 hrs by LC/MS/MS analysis; format: ADME, organism-based, Canis lupus familiaris; outline: as §1
PC-3 = experiment: Growth inhibition of PTEN-deficient human PC3 cells after 72 hrs by Celltiter-Glo reagent based assay; format: functional; settings: PC-3, 72 h
LNCaP [37] = experiment: Antitumor activity against human PTEN-deficient androgen responsive LNCAP cells xenografted in CB17 SCID mouse assessed as tumor growth inhibition at 15 mg/kg administered by oral gavage twice daily for 14 days; format: functional; settings: 336 h, read-out: TGI; outline: as §4
[38] = Apparent terminal half life in cynomolgus monkey plasma at 1 mg/kg, iv administered via infusion over 30 mins measured over 24 hrs by LC/MS/MS analysis; format: ADME, organism-based, Macaca fascicularis; settings: read-out: betat1/2(app) (converted); outline: as §1
[39] = Oral bioavailability in Beagle dog plasma at 5 mg/kg administered via gavage by LC/MS/MS analysis; format: ADME, organism-based, Canis lupus familiaris; outline: as §2
LNCaP [40] = experiment: Antitumor activity against human PTEN-deficient androgen responsive LNCAP cells xenografted in CB17 SCID mouse administered by oral gavage twice daily for 14 days; format: functional; settings: 336 h, read-out: MED; outline: as §4

Chain of Phosphatidylinositol 4,5-bisphosphate 3-kinase catalytic subunit gamma isoform (P48736 whole entry, canonical isoform): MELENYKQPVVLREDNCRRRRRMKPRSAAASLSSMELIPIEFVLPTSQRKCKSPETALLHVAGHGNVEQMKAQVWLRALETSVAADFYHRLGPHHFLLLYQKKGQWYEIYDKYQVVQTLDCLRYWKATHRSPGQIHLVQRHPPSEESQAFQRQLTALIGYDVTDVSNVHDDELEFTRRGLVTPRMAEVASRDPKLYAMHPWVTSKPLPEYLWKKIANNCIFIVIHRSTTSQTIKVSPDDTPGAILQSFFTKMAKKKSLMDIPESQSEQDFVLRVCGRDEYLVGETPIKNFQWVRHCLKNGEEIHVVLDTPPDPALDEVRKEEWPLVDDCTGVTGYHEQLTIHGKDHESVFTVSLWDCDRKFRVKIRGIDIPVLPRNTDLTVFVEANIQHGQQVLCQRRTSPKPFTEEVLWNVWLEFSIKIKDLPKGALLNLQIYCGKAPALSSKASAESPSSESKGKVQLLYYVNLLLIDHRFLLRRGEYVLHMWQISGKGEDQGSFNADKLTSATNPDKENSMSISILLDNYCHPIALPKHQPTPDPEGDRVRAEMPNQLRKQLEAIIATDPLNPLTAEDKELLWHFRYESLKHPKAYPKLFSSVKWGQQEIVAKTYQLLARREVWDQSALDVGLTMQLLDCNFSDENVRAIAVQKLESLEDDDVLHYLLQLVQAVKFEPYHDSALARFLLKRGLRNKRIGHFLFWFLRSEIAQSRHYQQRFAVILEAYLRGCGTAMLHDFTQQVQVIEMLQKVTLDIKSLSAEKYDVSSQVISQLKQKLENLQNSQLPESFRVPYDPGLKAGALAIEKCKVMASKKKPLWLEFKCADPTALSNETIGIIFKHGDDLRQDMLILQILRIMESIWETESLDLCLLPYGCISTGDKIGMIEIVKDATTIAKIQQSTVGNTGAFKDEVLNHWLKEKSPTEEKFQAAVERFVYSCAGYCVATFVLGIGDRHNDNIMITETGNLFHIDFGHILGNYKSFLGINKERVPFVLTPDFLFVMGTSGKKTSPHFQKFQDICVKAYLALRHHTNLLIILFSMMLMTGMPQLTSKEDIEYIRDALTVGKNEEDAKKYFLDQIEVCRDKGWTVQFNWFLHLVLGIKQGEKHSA
Chain of PI3-kinase p110-alpha/p85-alpha (P27986 whole entry): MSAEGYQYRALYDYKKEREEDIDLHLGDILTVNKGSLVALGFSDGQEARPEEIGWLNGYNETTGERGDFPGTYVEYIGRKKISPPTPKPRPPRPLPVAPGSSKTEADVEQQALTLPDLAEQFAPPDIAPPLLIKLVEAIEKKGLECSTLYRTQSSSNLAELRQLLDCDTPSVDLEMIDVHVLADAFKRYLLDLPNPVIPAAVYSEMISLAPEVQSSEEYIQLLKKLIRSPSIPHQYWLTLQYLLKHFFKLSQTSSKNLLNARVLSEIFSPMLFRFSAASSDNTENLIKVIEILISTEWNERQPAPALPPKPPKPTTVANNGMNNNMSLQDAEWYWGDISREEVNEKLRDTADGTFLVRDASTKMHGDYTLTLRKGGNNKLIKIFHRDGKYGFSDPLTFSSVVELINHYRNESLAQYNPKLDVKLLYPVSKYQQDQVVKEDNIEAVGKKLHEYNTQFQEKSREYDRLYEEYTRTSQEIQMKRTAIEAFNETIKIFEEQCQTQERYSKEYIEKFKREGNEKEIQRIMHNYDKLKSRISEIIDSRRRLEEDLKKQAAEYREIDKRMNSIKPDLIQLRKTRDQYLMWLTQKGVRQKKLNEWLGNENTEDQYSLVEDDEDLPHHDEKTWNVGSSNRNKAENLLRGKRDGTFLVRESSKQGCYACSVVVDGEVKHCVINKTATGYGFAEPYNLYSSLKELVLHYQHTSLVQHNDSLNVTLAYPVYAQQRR
Chain of PI3-kinase p110-alpha/p85-alpha (P42336 whole entry): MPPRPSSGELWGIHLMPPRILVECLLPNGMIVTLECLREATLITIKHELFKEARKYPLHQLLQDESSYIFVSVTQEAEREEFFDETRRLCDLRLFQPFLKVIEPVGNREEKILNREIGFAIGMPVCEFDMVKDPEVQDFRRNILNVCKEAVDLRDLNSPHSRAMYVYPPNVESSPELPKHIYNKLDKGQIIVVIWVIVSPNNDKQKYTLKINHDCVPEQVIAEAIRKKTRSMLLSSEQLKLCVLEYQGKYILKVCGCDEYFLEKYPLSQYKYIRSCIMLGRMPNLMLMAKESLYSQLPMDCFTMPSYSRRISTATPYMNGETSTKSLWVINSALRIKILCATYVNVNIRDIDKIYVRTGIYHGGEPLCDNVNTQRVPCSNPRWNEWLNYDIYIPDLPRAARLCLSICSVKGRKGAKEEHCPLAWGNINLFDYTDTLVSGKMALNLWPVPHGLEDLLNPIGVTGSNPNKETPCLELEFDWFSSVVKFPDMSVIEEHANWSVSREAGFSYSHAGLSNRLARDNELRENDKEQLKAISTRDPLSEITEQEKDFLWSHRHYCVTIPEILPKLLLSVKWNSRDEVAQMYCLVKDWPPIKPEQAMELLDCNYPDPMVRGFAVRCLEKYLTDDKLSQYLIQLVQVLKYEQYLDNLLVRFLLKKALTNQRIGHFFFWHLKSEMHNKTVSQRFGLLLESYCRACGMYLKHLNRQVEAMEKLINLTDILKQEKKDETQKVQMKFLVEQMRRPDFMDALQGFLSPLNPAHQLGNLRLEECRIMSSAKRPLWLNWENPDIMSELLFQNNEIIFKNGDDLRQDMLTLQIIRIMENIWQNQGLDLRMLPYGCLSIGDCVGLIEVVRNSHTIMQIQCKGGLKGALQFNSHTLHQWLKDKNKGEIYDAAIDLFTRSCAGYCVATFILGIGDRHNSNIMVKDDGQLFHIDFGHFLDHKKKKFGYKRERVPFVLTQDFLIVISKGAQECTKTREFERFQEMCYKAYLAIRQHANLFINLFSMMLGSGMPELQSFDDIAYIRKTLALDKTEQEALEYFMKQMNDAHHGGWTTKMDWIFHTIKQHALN
Chain of PI3-kinase p110-delta/p85-alpha (P27986 whole entry): as the sequence (P27986 whole entry) above
Chain of PI3-kinase p110-delta/p85-alpha (O00329 whole entry): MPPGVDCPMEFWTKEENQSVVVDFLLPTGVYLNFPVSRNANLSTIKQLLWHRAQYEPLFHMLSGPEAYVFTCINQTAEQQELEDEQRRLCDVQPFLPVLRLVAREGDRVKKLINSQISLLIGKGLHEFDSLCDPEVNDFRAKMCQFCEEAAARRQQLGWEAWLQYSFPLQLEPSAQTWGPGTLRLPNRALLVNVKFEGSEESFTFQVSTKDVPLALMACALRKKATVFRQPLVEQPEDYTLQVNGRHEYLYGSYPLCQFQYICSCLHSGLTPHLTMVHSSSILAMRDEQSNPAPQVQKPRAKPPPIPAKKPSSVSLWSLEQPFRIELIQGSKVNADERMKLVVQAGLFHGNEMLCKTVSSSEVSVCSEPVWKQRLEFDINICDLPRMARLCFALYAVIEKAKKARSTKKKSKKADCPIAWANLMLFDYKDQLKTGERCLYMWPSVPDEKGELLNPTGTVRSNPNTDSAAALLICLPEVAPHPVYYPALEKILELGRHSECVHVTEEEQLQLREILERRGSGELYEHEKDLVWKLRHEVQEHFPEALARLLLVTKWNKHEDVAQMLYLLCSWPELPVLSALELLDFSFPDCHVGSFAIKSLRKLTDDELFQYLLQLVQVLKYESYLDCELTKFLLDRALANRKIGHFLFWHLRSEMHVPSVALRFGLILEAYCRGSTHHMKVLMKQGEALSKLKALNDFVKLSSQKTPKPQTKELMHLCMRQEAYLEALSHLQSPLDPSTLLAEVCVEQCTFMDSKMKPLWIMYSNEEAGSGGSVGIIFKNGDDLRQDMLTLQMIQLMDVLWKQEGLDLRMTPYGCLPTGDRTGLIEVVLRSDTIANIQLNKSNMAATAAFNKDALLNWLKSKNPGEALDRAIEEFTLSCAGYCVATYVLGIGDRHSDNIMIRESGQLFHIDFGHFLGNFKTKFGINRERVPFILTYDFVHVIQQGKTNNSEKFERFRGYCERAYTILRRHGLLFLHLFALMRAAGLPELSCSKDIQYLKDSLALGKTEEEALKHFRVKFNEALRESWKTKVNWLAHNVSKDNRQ

C[C@H](Nc1ncnc(N)c1C#N)c1nc2cccc(Cl)c2c(=O)n1-c1ccccc1
pIC50 [1]: 6.81 | pIC50 [2]: 5.69 | pIC50 [3]: 9.47

C[C@H](Nc1nc(N)nc(N)c1Cl)c1nc2cccc(Cl)c2c(=O)n1-c1ccon1
pIC50 [1]: 6.30

CC[C@H](Nc1ncnc2[nH]cnc12)c1nc2cccc(F)c2c(=O)n1-c1ccc(O)cc1
pIC50 [1]: 5.37 | pIC50 [2]: 5.80 | pIC50 [3]: 7.85

C[C@H](Nc1nc(N)nc(N)c1C#N)c1nc2cccc(Cl)c2c(=O)n1-c1cc[nH]n1
pIC50 [1]: 7.27 | Drug metabolism [4]: Metabolite_Notdetected

C[C@H](Nc1nc(N)nc(N)c1Cl)c1nc2cccc(Cl)c2c(=O)n1-c1cc[nH]n1
Vd [5]: 1.29 L/kg | Papp B→A [6]: 19.6 ×10⁻⁶ cm/s | clearance [7]: 23.8 mL/min/kg | Papp A→B [8]: 1.1 ×10⁻⁶ cm/s | bioavailability [9]: 26%

N#Cc1c(N)nc(N)nc1N[C@H](c1nc2c(Cl)cc(F)cc2c(=O)n1-c1cc[nH]n1)C1CC1
Vd [5]: 0.22 L/kg | Papp B→A [6]: 17.3 ×10⁻⁶ cm/s | clearance [7]: 1.17 mL/min/kg | Papp A→B [8]: 1.5 ×10⁻⁶ cm/s | bioavailability [9]: 12%

C[C@H](Nc1nc(N)nc(N)c1Cl)c1nc2c(Cl)cc(F)cc2c(=O)n1-c1cc[nH]n1
GI50 (LNCaP [10]): 38 nM | MRT [11]: 4.7 h | MRT [12]: 4.54 h | half-life [13]: 3.61 h | pIC50 [14]: < 4.60 | MRT [15]: 1.97 h | clearance [16]: 6.83 mL/min/kg | Vd [5]: 0.52 L/kg | GI50 (ZR-75-1): 2 nM | Papp B→A [6]: 21.7 ×10⁻⁶ cm/s | clearance [7]: 4.33 mL/min/kg | fraction unbound [17]: 0.0305 | pIC50 [18]: < 4.60 | MRT [19]: 6.28 h | clearance [20]: 4 mL/min/kg | Vd [21]: 1.5 L/kg | GI50 (A498): 80 nM | Vd [22]: 1.88 L/kg | bioavailability [23]: 68.6% | Papp A→B [8]: 5.7 ×10⁻⁶ cm/s | half-life [24]: 3.91 h | fraction unbound [25]: 0.0333 | clearance [26]: 4.33 mL/min/kg | inhibition in vivo at 3 mg/kg (LNCaP [27]): 42% | bioavailability [9]: 66 to 66.4% | inhibition in vivo at […] (Mus musculus [28]): 64% | pEC50 [29]: 8.25 | Vd [30]: 1.14 L/kg | inhibition in vivo at […] (LNCaP [31]): 65% | half-life [32]: 2.69 h | inhibition in vivo at 15 mg/kg (Mus musculus [33]): 64% | fraction unbound [34]: 0.0085 | fraction unbound [35]: 0.0196 | GI50 (MDA-MB-415): 12 nM | clearance [36]: 4.17 mL/min/kg | GI50 (PC-3): 120 nM | inhibition in vivo at 15 mg/kg (LNCaP [37]): 73% | half-life [38]: 4.96 h | bioavailability [39]: 90.4% | minimal effective dose (LNCaP [40]): 7.5 mg/kg

N#Cc1c(N)nc(N)nc1N[C@H](c1nc2cccc(Cl)c2c(=O)n1-c1cc[nH]n1)C1CC1
pIC50 [1]: 6.70 | Drug metabolism [4]: Metabolite_Notdetected

C[C@H](Nc1ncnc(N)c1C#N)c1nc2cccc(Cl)c2c(=O)n1-c1ccc(O)cc1
pIC50 [1]: 6.73

Nc1nc(N)c(Cl)c(N[C@H](c2nc3cccc(Cl)c3c(=O)n2-c2cc[nH]n2)C2CC2)n1
Vd [5]: 0.83 L/kg | Papp B→A [6]: 11.8 ×10⁻⁶ cm/s | clearance [7]: 9.67 mL/min/kg | pIC50 [1]: 5.38 | Papp A→B [8]: 2.2 ×10⁻⁶ cm/s | bioavailability [9]: 42% | Drug metabolism [4]: Metabolite_Detected

N#Cc1c(N[C@H](c2nc3c(Cl)cc(F)cc3c(=O)n2-c2cc[nH]n2)C2CC2)nc(N)nc1C(F)F
pIC50 [2]: 6.12
